Laboratory results published in ChEMBL document CHEMBL3774372, “Design, physico-chemical properties and biological evaluation of some new N-[(phenoxy)alkyl]- and N-{2-[2-(phenoxy)ethoxy]ethyl}aminoalkanols as anticonvulsant agents” (Bioorg Med Chem, 2016).
Activity calls are given as the source filed them.

How the values were obtained:
[1] = system: Mus musculus; experiment: Neurotoxicity in mouse at 50 mg/kg, ip after 1 hr by rotarod test; assay type: toxicity, organism-based; conditions: in vivo
Method in brief: (§1)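 Mice were dosed ip with compound suspended in 0.5% methylcellulose. Rotarod: a 1 in. knurled rod turning at 6 rpm. Neurotoxicity was scored as failure to stay on the rod for at least 1 min in each of three trials. Results are given as the number of animals affected out of the number tested.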

[2] = system: Mus musculus; experiment: Neurotoxicity in mouse at 50 mg/kg, ip after 2 hrs by rotarod test; assay type: toxicity, organism-based; conditions: in vivo; method in brief: as §1
[3] = system: Mus musculus; experiment: Neurotoxicity in mouse at 50 mg/kg, ip after 4 hrs by rotarod test; assay type: toxicity, organism-based; conditions: in vivo; method in brief: as §1
[4] = system: Mus musculus; experiment: Neurotoxicity in mouse at 30 mg/kg, ip after 0.5 hrs by rotarod test; assay type: toxicity, organism-based; conditions: in vivo; method in brief: as §1
[5] = system: Mus musculus; experiment: Neurotoxicity in mouse at 30 mg/kg, ip after 4 hrs by rotarod test; assay type: toxicity, organism-based; conditions: in vivo; method in brief: as §1
[6] = system: Mus musculus; experiment: Neurotoxicity in mouse at 100 mg/kg, ip after 0.5 hrs by rotarod test; assay type: toxicity, organism-based; conditions: in vivo; method in brief: as §1
[7] = system: Mus musculus; experiment: Neurotoxicity in mouse at 300 mg/kg, ip after 0.5 hrs by rotarod test; assay type: toxicity, organism-based; conditions: in vivo; method in brief: as §1
[8] = system: Rattus norvegicus; experiment: Anticonvulsant activity in rat assessed as protection against maximal electric shock-induced seizures at 30 mg/kg, po measured after 0.5 hrs; assay type: functional, organism-based
Method in brief: (§2)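 Rats dosed ip or orally as 0.5% methylcellulose suspension; maximal electroshock at listed time. Protection = abolition of hindlimb tonic extension; 4 rats per group, scored protected/tested.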

[9] = system: Rattus norvegicus; experiment: Anticonvulsant activity in rat assessed as protection against maximal electric shock-induced seizures at 30 mg/kg, po measured after 1 hr; assay type: functional, organism-based; method in brief: as §2
[10] = system: Mus musculus; experiment: Anticonvulsant activity in mouse assessed as protection against maximal electric shock-induced seizures at 100 mg/kg, ip measured after […]; assay type: functional, organism-based
[11] = system: Mus musculus; experiment: Anticonvulsant activity in mouse assessed as protection against 6 Hz psychomotor seizure at 100 mg/kg, ip after 2 hrs; assay type: functional, organism-based
Method in brief: (§3)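 Suspension in 0.5% methylcellulose given ip to mice; corneal stimulation with 0.2 ms monopolar rectangular pulses at 6 Hz for 3 s from a constant current device, mice restrained then released to observation cage. Protected if normal exploratory behaviour resumed within 10 s of stimulation. Scored as protected/tested, 4 mice per group.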

[12] = system: Mus musculus; experiment: Neurotoxicity in mouse at 100 mg/kg, ip after 2 hrs by rotarod test; assay type: toxicity, organism-based; conditions: in vivo; method in brief: as §1
[13] = system: Rattus norvegicus; experiment: Anticonvulsant activity in rat assessed as protection against maximal electric shock-induced seizures at 30 mg/kg, po measured after 2 hrs; assay type: functional, organism-based; method in brief: as §2
[14] = system: Rattus norvegicus; experiment: Anticonvulsant activity in rat assessed as protection against maximal electric shock-induced seizures at 30 mg/kg, po measured after 4 hrs; assay type: functional, organism-based; method in brief: as §2
[15] = system: Rattus norvegicus; experiment: Neurotoxicity in rat at 30 mg/kg, ip after […] by rotarod test; assay type: toxicity, organism-based; conditions: in vivo
[16] = system: Rattus norvegicus; experiment: Neurotoxicity in rat at 30 mg/kg, ip after 0.5 hrs by rotarod test; assay type: toxicity, organism-based; conditions: in vivo
[17] = system: Rattus norvegicus; experiment: Neurotoxicity in rat at 30 mg/kg, ip after 1 hr by rotarod test; assay type: toxicity, organism-based; conditions: in vivo
[18] = system: Rattus norvegicus; experiment: Neurotoxicity in rat at 30 mg/kg, ip after 2 hrs by rotarod test; assay type: toxicity, organism-based; conditions: in vivo
[19] = system: Rattus norvegicus; experiment: Neurotoxicity in rat at 30 mg/kg, ip after 4 hrs by rotarod test; assay type: toxicity, organism-based; conditions: in vivo
[20] = system: Rattus norvegicus; experiment: Neurotoxicity in rat at 30 mg/kg, po after […] by rotarod test; assay type: toxicity, organism-based; conditions: in vivo
[21] = system: Rattus norvegicus; experiment: Neurotoxicity in rat at 30 mg/kg, po after 0.5 hrs by rotarod test; assay type: toxicity, organism-based; conditions: in vivo
[22] = system: Rattus norvegicus; experiment: Neurotoxicity in rat at 30 mg/kg, po after 1 hr by rotarod test; assay type: toxicity, organism-based; conditions: in vivo
[23] = system: Rattus norvegicus; experiment: Neurotoxicity in rat at 30 mg/kg, po after 2 hrs by rotarod test; assay type: toxicity, organism-based; conditions: in vivo
[24] = system: Rattus norvegicus; experiment: Neurotoxicity in rat at 30 mg/kg, po after 4 hrs by rotarod test; assay type: toxicity, organism-based; conditions: in vivo
[25] = system: Mus musculus; experiment: Anticonvulsant activity in mouse assessed as protection against 6 Hz psychomotor seizure at 100 mg/kg, ip after 4 hrs; assay type: functional, organism-based; method in brief: as §3
[26] = system: Mus musculus; experiment: Anticonvulsant activity in mouse assessed as protection against maximal electric shock-induced seizures at 100 mg/kg, ip measured after 0.5 hrs; assay type: functional, organism-based
Method in brief: (§4)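 Mice dosed ip with suspension in 0.5% methylcellulose; maximal electroshock applied at the listed time after dosing. Protection = abolition of hindlimb tonic extension component of seizure; reported as animals protected/animals tested.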

[27] = system: Mus musculus; experiment: Anticonvulsant activity in mouse assessed as protection against maximal electric shock-induced seizures at 100 mg/kg, ip measured after 4 hrs; assay type: functional, organism-based; method in brief: as §4
[28] = system: Mus musculus; experiment: Neurotoxicity in mouse at 100 mg/kg, ip after 1 hr by rotarod test; assay type: toxicity, organism-based; conditions: in vivo; method in brief: as §1
[29] = system: Mus musculus; experiment: Neurotoxicity in mouse at 100 mg/kg, ip after 4 hrs by rotarod test; assay type: toxicity, organism-based; conditions: in vivo; method in brief: as §1
[30] = system: Rattus norvegicus; experiment: Anticonvulsant activity in rat assessed as protection against maximal electric shock-induced seizures at 30 mg/kg, ip measured after 2 hrs; assay type: functional, organism-based; method in brief: as §2
[31] = system: Rattus norvegicus; experiment: Anticonvulsant activity in rat assessed as protection against maximal electric shock-induced seizures at 30 mg/kg, ip measured after 4 hrs; assay type: functional, organism-based; method in brief: as §2
[32] = system: Rattus norvegicus; experiment: Anticonvulsant activity in rat assessed as protection against maximal electric shock-induced seizures at 30 mg/kg, po measured after […]; assay type: functional, organism-based
[33] = system: Mus musculus; experiment: Anticonvulsant activity in mouse assessed as protection against maximal electric shock-induced seizures at 30 mg/kg, ip measured after 0.5 hrs; assay type: functional, organism-based; method in brief: as §4
[34] = system: Mus musculus; experiment: Anticonvulsant activity in mouse assessed as protection against maximal electric shock-induced seizures at 30 mg/kg, ip measured after 4 hrs; assay type: functional, organism-based; method in brief: as §4
[35] = system: Mus musculus; experiment: Anticonvulsant activity in mouse assessed as protection against subcutaneous pentylenetetrazol-induced seizures at 30 mg/kg, ip measured after 0.5 hrs; assay type: functional, organism-based
Method in brief: (§5)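 Mice dosed ip as 0.5% methylcellulose suspension; pentylenetetrazole 85 mg/kg in 0.9% NaCl injected subcutaneously into posterior midline, animals watched at least 30 min. Protection = no threshold seizure (single clonic spasm episode lasting ≥5 s); scored protected/tested.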

[36] = system: Mus musculus; experiment: Anticonvulsant activity in mouse assessed as protection against subcutaneous pentylenetetrazol-induced seizures at 100 mg/kg, ip measured after 0.5 hrs; assay type: functional, organism-based; method in brief: as §5
[37] = system: Mus musculus; experiment: Anticonvulsant activity in mouse assessed as protection against subcutaneous pentylenetetrazol-induced seizures at 30 mg/kg, ip measured after 4 hrs; assay type: functional, organism-based; method in brief: as §5
[38] = system: Mus musculus; experiment: Anticonvulsant activity in mouse assessed as protection against subcutaneous pentylenetetrazol-induced seizures at 100 mg/kg, ip measured after 4 hrs; assay type: functional, organism-based; method in brief: as §5
[39] = system: Vibrio harveyi; experiment: Mutagenicity in Vibrio harveyi BB7 assessed as number of colonies after 48 hrs (reference value: 13 to 14 no_unit); assay type: ADME, organism-based; conditions: in vivo
Method in brief: (§6)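 Vibrio harveyi mutagenicity test: test compound was added to exponentially growing cultures (A600 = 0.1, 30 °C) and grown to OD600 0.3–0.4. Then 5 × 10^6 cells were plated on BOSS agar with neomycin (final 100 µg/mL) and incubated 48 h at 30 °C. Neomycin-resistant colonies were counted. Triplicate; controls were water, DMSO and NQNO 40 ng/mL.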

[40] = system: Vibrio harveyi; experiment: Mutagenicity in Vibrio harveyi BB7X assessed as number of colonies after 48 hrs (reference value: 15 to 16 no_unit); assay type: ADME, organism-based; conditions: in vivo; method in brief: as §6
[41] = system: Vibrio harveyi; experiment: Mutagenicity in Vibrio harveyi BB7M assessed as number of colonies after 48 hrs (reference value: 13 to 14 no_unit); assay type: ADME, organism-based; conditions: in vivo; method in brief: as §6
[42] = system: Vibrio harveyi; experiment: Mutagenicity in Vibrio harveyi BB7XM assessed as number of colonies after 48 hrs (reference value: 14 no_unit); assay type: ADME, organism-based; conditions: in vivo; method in brief: as §6
[43] = system: Vibrio harveyi; experiment: Antimutagenic activity against Vibrio harveyi BB7 assessed as inhibition of NQNO-induced mutagenicity after 48 hrs; assay type: functional
Method in brief: (§7)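 V. harveyi cultures grown exponentially to A600 0.1 at 30 °C, exposed to test compound for 15 min, then to NQNO, and grown on to A600 0.3–0.4. 5 × 10⁶ cells plated on BOSS agar with neomycin (100, final). Neomycin-resistant colonies counted after 48 h at 30 °C. Result given as % inhibition of NQNO mutagenicity; three independent repeats.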

[44] = system: Vibrio harveyi; experiment: Antimutagenic activity against Vibrio harveyi BB7X assessed as inhibition of NQNO-induced mutagenicity after 48 hrs; assay type: functional; method in brief: as §7
[45] = system: Vibrio harveyi; experiment: Antimutagenic activity against Vibrio harveyi BB7M assessed as inhibition of NQNO-induced mutagenicity after 48 hrs; assay type: functional; method in brief: as §7
[46] = system: Vibrio harveyi; experiment: Antimutagenic activity against Vibrio harveyi BB7XM assessed as inhibition of NQNO-induced mutagenicity after 48 hrs; assay type: functional; method in brief: as §7
[47] = Retention time of the compound in mouse liver microsomes at 20 uM preincubated for 15 mins followed by addition of NADPH-regenerating system measured after 5 to 90 mins by […] analysis; assay type: ADME
Method in brief: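 Mouse liver microsomes (0.4 mg/mL) with test compound (20 µM) in 100 mM potassium phosphate, pH 7.4, were preincubated 15 min at 37 °C. An NADPH-regenerating system was then added and incubation ran 5–90 min at 37 °C. Levallorphan (20 µM) served as internal standard, and reactions were quenched with perchloric acid. The supernatant was analysed by UPLC/MS. Duplicate incubations.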

[48] = in vitro; conditions: mouse, liver microsomes
[49] = in vitro; conditions: mouse, liver microsomes; remark: listed apart in the source

SMILES: Cc1cccc(C)c1OCCOCCN[C@H](C)CO
- Activity [1]: Non-toxic
- Activity [2]: Non-toxic
- Activity [3]: Non-toxic
- Activity [4]: Non-toxic
- Activity [5]: Non-toxic
- Activity [6]: Toxic
- Activity [7]: Toxic

SMILES: Cc1cccc(OCCCN2CCC(O)CC2)c1C
- Activity [8]: inactive
- Activity [9]: inactive
- Activity [10]: Active
- Activity [11]: inactive
- Activity [12]: Non-toxic
- Activity [13]: inactive
- Activity [14]: inactive
- Activity [15]: Non-toxic
- Activity [16]: Non-toxic
- Activity [17]: Non-toxic
- Activity [18]: Non-toxic
- Activity [19]: Non-toxic
- Activity [20]: Non-toxic
- Activity [21]: Non-toxic
- Activity [22]: Non-toxic
- Activity [23]: Non-toxic
- Activity [24]: Non-toxic
- Activity [25]: inactive
- Activity [26]: Active
- Activity [27]: inactive
- Activity [28]: Non-toxic
- Activity [29]: Non-toxic
- Activity [30]: inactive
- Activity [31]: inactive
- Activity [32]: inactive

SMILES: Cc1cc(C)c(OCCOCCNC(C)CO)c(C)c1 (stereo unspecified)
- Activity [33]: inactive
- Activity [34]: inactive
- Activity [26]: Active
- Activity [35]: inactive
- Activity [36]: inactive
- Activity [37]: inactive
- Activity [38]: inactive
- Activity [4]: Non-toxic
- Activity [5]: Non-toxic
- Activity [29]: Non-toxic
- Activity [7]: Toxic
- Activity [39]: 25
- Activity [40]: 24
- Activity [41]: 19
- Activity [42]: 24
- inhibition (INH) [43]: 81%
- inhibition (INH) [44]: 38%
- inhibition (INH) [45]: 62%
- inhibition (INH) [46]: 43%
- Retention_time [47]: 4.31 min
- half-life at 20 µM [48]: 2.27 h
- microsomal CLint at 20 µM [49]: 13 µL/min/mg

SMILES: Cc1cccc(OCCN2CCC(O)CC2)c1C
- Activity [12]: Non-toxic
- Activity [29]: Non-toxic
